The source of these data is ChEMBL document CHEMBL2311304, “Design, synthesis and in vitro and in vivo antitumor activities of novel bivalent β-carbolines” (Eur J Med Chem, 2013).

SMILES strings stand for the structures.

For one data set, the system named is A-375. Nature of the data set: Cytotoxicity against human malignant melanoma A375 cells assessed as reduction in optical density by MTT assay. In kind it is functional, cell-based. The method, boiled down: (§1)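 Cells were cultured in RPMI-1640 with 10% (v/v) fetal calf serum, 100 µg ml-1 penicillin and 100 µg ml-1 streptomycin at 37 °C in humidified 5% CO2. Compounds were dissolved in DMSO, with final DMSO at 2% (v/v) or lower. MTT staining was used, with three replicate wells per point. IC50 is the concentration giving a 50% drop in optical density versus untreated cells.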
On the technique in general: Tetrazolium dyes change colour on reduction, which living cells bring about.

In a further data set the test system is B16. The data set can be described thus: Antitumor activity in mouse B16 melanoma cell lines cells inoculated mouse assessed as tumor inhibition rate at one fifth of LD50 concentration once a day for consecutive 7 days by ip. In kind it is functional. The arrangement: scale not given: the % may be the effect or the level left. The method, boiled down: (§2)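 Each tumour line was first grown in mice for 7 days, then harvested. Viable cells (2 × 10^6 per mouse) were injected s.c. into the armpit. Dosing began 24 h later: i.p., about one fifth of LD50, daily for 7 days, 10 female mice per group. […] Body weight was recorded every 3 days. Tumours were excised and weighed on day 21 to give inhibition rate.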

Another data set relates to 769-P. Nature of the data set: Cytotoxicity against human renal carcinoma 769-P cells assessed as reduction in optical density by MTT assay. In kind it is functional, cell-based. In short, it runs like this: as §1
In the next data set the test system is H22. The data set can be described thus: Antitumor activity in mouse H22 liver cancer cells inoculated mouse assessed as tumor inhibition rate at one fifth of LD50 concentration once a day for consecutive 7 days by ip. In kind it is functional. Also noted: scale not given: the % may be the effect or the level left. In short, it runs like this:
as §2

A further data set deals with BGC-823. Nature of the data set: Cytotoxicity against human gastric carcinoma BGC823 cells assessed as reduction in optical density by MTT assay. In kind it is functional, cell-based. The method, boiled down: as §1
Data set [1] relates to Mus musculus. Nature of the data set: Toxicity in C57BL/6 mouse assessed as maximum weight loss at 30 mg/kg, ip. In kind it is organism-based. Also noted: dose 30 mg/kg, route intraperitoneal. The settings on record: in vivo. The method, boiled down: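 Tumor-bearing mice, 10 females per group, were inoculated s.c. in the armpit with 2 × 10^6 viable tumor cells. Compound was given i.p. once daily for 7 consecutive days, starting 24 h after inoculation. […] Body weight was recorded every 3 days until sacrifice on day 21.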

The nature of data set [2]: Antitumor activity in mouse Sarcoma 180 cells inoculated mouse assessed as tumor inhibition rate at one fifth of LD50 concentration once a day for consecutive 7 days by ip. In kind it is functional. The arrangement: scale not given: the % may be the effect or the level left. The method, boiled down: as §2
The nature of data set [3]: Antitumor activity in mouse Lewis lung cancer cells inoculated mouse assessed as tumor inhibition rate at one fifth of LD50 concentration once a day for consecutive 7 days by ip. In kind it is functional, Cancer cell lines. Also noted: scale not given: the % may be the effect or the level left. The method, boiled down: as §2
A further data set relates to KB. The data set can be described thus: Cytotoxicity against human epidermoid carcinoma of the nasopharynx KB cells assessed as reduction in optical density by MTT assay. In kind it is functional, cell-based. In short, it runs like this:
as §1

Data set [4] has as its system Mus musculus. The data set can be described thus: Toxicity in C57BL/6 mouse assessed as kidney damage at 1 to 500 mg/kg, ip for 14 days. In kind it is organism-based. The arrangement: dose 1-500 mg/kg, route intraperitoneal. Particulars: in vivo, 336 h. The method, boiled down: (§3)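 Healthy C57BL/6 mice (9–12 weeks, 18–22 g) were fasted overnight with free access to water. Each received a single i.p. dose of 1.0–500 mg kg-1 in 0.5% CMC-Na, 10 mice per group (5 male, 5 female). Mice were watched continuously for 2 h, intermittently to 24 h, then occasionally to 14 days for tremor, twitch, jumping and supination. At day 14 they were killed and heart, liver and kidneys were examined macroscopically.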

Data set [5] deals with Mus musculus. The data set can be described thus: Toxicity in C57BL/6 mouse assessed as liver damage at 1 to 500 mg/kg, ip for 14 days. In kind it is organism-based. The arrangement: dose 1-500 mg/kg, route intraperitoneal. Particulars: in vivo, 336 h. The method, boiled down: as §3
In data set [6] the test system is Mus musculus. The data set can be described thus: Toxicity in C57BL/6 mouse assessed as heart damage at 1 to 500 mg/kg, ip for 14 days. Particulars: in vivo, 336 h. In kind it is organism-based. Also noted: dose 1-500 mg/kg, route intraperitoneal. In short, it runs like this: as §3
The test system of another data set is SK-OV-3. The data set can be described thus: Cytotoxicity against human ovary adenocarcinoma SKOV3 cells assessed as reduction in optical density by MTT assay. Particulars: SK-OV-3, Female gonad. In kind it is functional, cell-based. The method, boiled down: as §1
The test system of data set [7] is Mus musculus. The data set can be described thus: Neurotoxicity in C57BL/6 mouse at 1 to 500 mg/kg, ip for 14 days. In kind it is toxicity, organism-based. Also noted: dose 1-500 mg/kg, route intraperitoneal. Particulars: in vivo, 336 h. In short, it runs like this: as §3
The next data set relates to CT26. Nature of the data set: Antitumor activity in mouse CT26 colon cancer cells inoculated mouse assessed as tumor inhibition rate at one fifth of LD50 concentration once a day for consecutive 7 days by ip. In kind it is functional. The arrangement: scale not given: the % may be the effect or the level left. In short, it runs like this:
as §2

The subject of data set [8] is Mus musculus. Nature of the data set: Toxicity in C57BL/6 mouse assessed as maximum weight loss at 7.5 mg/kg, ip. The arrangement: dose 7.5 mg/kg, route intraperitoneal. In kind it is organism-based. Particulars: in vivo.

One may read the IC50 as the midpoint of a concentration-inhibition curve. Turning to `c1ccc2c(c1)c1ccncc1n2CCCCCn1c2ccccc2c2ccncc21`, the half-maximal inhibitory concentration (IC50) with A-375 was 10.2 µM; in the data set with 769-P it was 15.3 µM; with BGC-823, 23.5 µM; with KB, > 200 µM; in the data set with SK-OV-3, > 200 µM. In addition, the Activity with B16 is 26.1%; in the data set on H22, 40.4%; in the data set with Mus musculus [1], 10%; in data set [2], 43.8%; in data set [3], 42.5%; with Mus musculus [4], “Non-toxic”. Moreover, the Activity entry with Mus musculus [5] is listed as “Non-toxic”; in the data set on Mus musculus [6], “Non-toxic”; with Mus musculus [7], “Non-toxic”; in the data set on CT26, 48.6%.
On to `COc1ccc2c(c1)[nH]c1c(C)nccc12` [HARMINE], for which the half-inhibitory concentration (IC50) in the data set on A-375 came out at 72.5 µM; in the data set with 769-P, 48.9 µM; with BGC-823 it was 63.2 µM; with KB it was 57.8 µM; in the data set on SK-OV-3, 74.6 µM. Moreover, the Activity in the data set with Mus musculus [8] is 8.5%; in data set [2], 15.3%; in data set [3], 34.1%; with Mus musculus [7] it was “Toxic”.
